The values below come from publication PMC5474427 (EBioMedicine, 2016).

Series [1] deals with palmitoyl-β-tubulin. Description: Tubulin palmitoylation in NSCLC cell lines. It counts as cell-based. Conditions: A549 cells, 20 μM for 18 h.
Series [2] concerns palmitoyl-α-tubulin. Description: Tubulin palmitoylation in NSCLC cell lines. It counts as cell-based. Particulars: A549 cells, 20 μM for 18 h.
The subject of series [3] is CALU6 NSCLC adenocarcinoma cell line xenograft. Description: CALU6 NSCLC xenograft tumor growth. It counts as in vivo, mice. Particulars: CALU-6; TVB-3166 60 mg/kg oral once daily; paclitaxel 10 mg/kg iv every 4 days. In outline:
(§1)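 Mice with NSCLC cell-line (CALU-6, A549) or patient-derived tumors were randomized by tumor size and dosed once mean tumor size reached 150–200 mm3; ≥10 mice/group. FASN inhibitor 60 mg/kg by oral gavage once daily; paclitaxel 10 mg/kg iv every 4 days or docetaxel 8 or 6 mg/kg iv every 7 days. In combinations, FASN inhibitor was given 2 h before taxane. TGI is % tumor growth from treatment start, drug vs vehicle groups.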

Series [4] concerns MRC-5 lung fibroblasts. It counts as cell-based. Particulars: MRC-5 fibroblasts.
Series [5] has as its system xenograft tumor models. As to the kind of experiment: Xenograft tumor models, summary statements across models. It counts as in vivo, mice. Particulars: three NSCLC studies (CALU6, A549, CTG-0165_P + 6). In outline: as §1
Series [6] has as its system CALU6 non-small-cell lung tumor cells. Description: Soft agar colony formation. It counts as cell-based. In outline: (§2)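 Cells were plated in 0.35% agarose in IMDM with 10% FBS, 1% non-essential amino acids and 1% L-glutamine, containing a dose–response matrix of FASN inhibitor and paclitaxel. This layer sat over a 0.6% bacto-agar base in the same medium. A compound-containing liquid feeder layer was changed weekly. After 3–4 weeks, colonies were stained with 0.005% crystal violet and wells imaged.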

Series [7] concerns 22Rv1 prostate tumor cells. Description: Soft agar colony formation. It counts as cell-based. The procedure, abridged: as §2
For series [8], the system named is β-tubulin mRNA in 22Rv1 prostate tumor cells. As to the kind of experiment: β-tubulin mRNA expression by RNA sequencing. It counts as cell-based. Particulars: 22Rv1 cells, 48 h, 1 μM TVB-3166.
For series [9], the system named is Phospho-b-Catenin (S675). It counts as in vivo. Conditions: A549 xenograft tumors, 2 h after final dose on day 20. The procedure, abridged:
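Xenograft tumors were harvested 2 h after the last dose, flash frozen and lysed in buffer with protease and phosphatase inhibitors. Protein was measured by BCA. Lysates from individual mice in each group were pooled so each tumor contributed equal total protein. Western blots were imaged on an infrared imager. Pools were run once, with no statistical testing.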

The conditions of series [10]: Phase I, solid tumors; ref Dean et al., 2016; cited from earlier work.

As for `CCCCCCCCCCCCCCC(Br)C(=O)O` (stereo not drawn) [2-Bromo-Palmitate, 2-bromopalmitate], the “decrease of palmitoyl-β-tubulin level” value in series [1] turned out to be 79%. The “decrease of palmitoyl-α-tubulin level” value in [2] worked out at 27%.

For `CC(=O)O[C@H]1C(=O)[C@@]2(C)[C@H]([C@H](OC(=O)c3ccccc3)[C@]3(O)C[C@H](OC(=O)[C@H](O)[C@@H](NC(=O)c4ccccc4)c4ccccc4)C(C)=C1C3(C)C)[C@]1(OC(C)=O)CO[C@@H]1C[C@@H]2O` [Paclitaxel], in series [3], the TGI vs. vehicle is 63%. Further, the “effect on microtubule organization in non-tumor cells” value in series [4] is given as “very little effect”. Moreover, the “tumor growth inhibition, single agent” value in [5] is 48–63%. Also, the “soft agar colony growth” value was “strong inhibition of colony growth” in series [6] (3 nM paclitaxel), “did not affect colony size or number” in series [6] (paclitaxel 0.3 or 1.0 nM), “strong inhibition of colony growth” in [7] (3 nM paclitaxel) and “did not affect colony size or number” in series [7] (paclitaxel 0.3 or 1.0 nM). Moreover, the “β-tubulin mRNA expression compared to DMSO” value in series [8] was “no effect”.

For the molecule `CC(=O)O[C@@]12CO[C@@H]1C[C@H](O)[C@@]1(C)C(=O)[C@H](O)C3=C(C)[C@@H](OC(=O)[C@H](O)[C@@H](NC(=O)OC(C)(C)C)c4ccccc4)C[C@@](O)([C@@H](OC(=O)c4ccccc4)[C@H]21)C3(C)C` [Docetaxel], the “inhibition of β-catenin S675 phosphorylation” value in series [9] was found to be 25%.

Consider `Cc1nnc(-c2cc(C(=O)N3CCC(c4ccc(C#N)cc4)CC3)c(C)cc2C2CCC2)[nH]1` [TVB-2640], for which the “oral bioavailability and pharmacokinetics” value in series [10] is reported as “excellent”.
